Assays:
DU145 xenografts = assay: Anti-tumor activity in human prostate cancer DU145 xenografts in nude mice; format: in vivo, human tumor in BALB/c-nu/nu mice; conditions: taxol alone, 60 mg/kg i.v. day 0; data not shown
Outline: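 DU145 cells implanted s.c. into right flank of 5–6-week-old male BALB/c nude mice; tumor pieces passaged s.c. into new mice. At ~100 mm3 (day 0), six mice/group. Taxol 60 mg/kg i.v. on day 0; test compound or vehicle given intratumorally on days 0 and 5. Caliper volume = longest × shortest²/2; body weight tracked; Student's t test.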

DU145 cells [1] = format: cell-based, human; conditions: for intracellular accumulation, fluorescence microscopy: 20 µM FITC-labeled peptide, 4 h (Fig. S1A; method section: 10 μM)
Outline: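 FITC-labeled peptides were added to the DU145 culture medium at 10 um and incubated for 4 h. Intracellular distribution of fluorescein was then imaged by fluorescence microscopy with a CCD camera.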

DU145 cells [2] = assay: Flow cytometric cell cycle analysis of DU145 cells; format: cell-based, human; conditions: 20 μM peptide, 24 h (Fig. 2A)
endogenous p27^Kip1 = format: cell-based, human; conditions: 20 μM FITC-labeled peptide, 24 h (Fig. 2B)
Outline: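 DU145 cells (RPMI 1640, 10% FBS, 100 ug/ml kanamycin, 5% CO2) were exposed to 20 uM FITC-labeled cell-permeable peptides, or no peptide, for 24 h. Whole lysates or separated cytoplasmic and nuclear fractions were immunoblotted for endogenous p27Kip1 using nitrocellulose and ECL, with β-actin and topoisomerase II as markers. For localization, cells were formaldehyde-fixed, stained with anti-p27Kip1 and Alexa Fluor 568 secondary, and counterstained with Hoechst 33342.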

DU145 cells [3] = assay: Apoptosis of DU145 cells; format: cell-based, human; conditions: 20 μM peptide, 72 h; flow cytometry (Fig. 3A)

Compound	inhibitory effect on tumor growth, given alone (DU145 xenografts)	intracellular accumulation, fluorescence microscopy (DU145 cells [1])	intracellular accumulation, flow cytometric analysis (DU145 cells [1]; FITC-labeled peptide (Fig. S1B))	increase in the number of cells in G1 phase (DU145 cells [2])	expression of p27^Kip1 (endogenous p27^Kip1)	increase in the sub-G1 fraction (DU145 cells [3])
CC(=O)O[C@H]1C(=O)[C@@]2(C)[C@H]([C@H](OC(=O)c3ccccc3)[C@]3(O)C[C@H](OC(=O)[C@H](O)[C@@H](NC(=O)c4ccccc4)c4ccccc4)C(C)=C1C3(C)C)[C@]1(OC(C)=O)CO[C@@H]1C[C@@H]2O [taxol]	did not show an inhibitory effect	–	–	–	–	–
GGGRRRRRRGC-KKPGLDRDQT [R8-T198mu]	–	had accumulated in cells	had accumulated almost equally in cells	not with Arg^8 and R8-T198mu	not R8-T198mu enhances the expression of p27^Kip1	not with R8-T198mu
GGGRRRRRRRRGC [Arg^8, reference compound]	–	had accumulated in cells	–	not with Arg^8 and R8-T198mu	–	–
